Activity, IC50 and inhibition data for 14 compounds are collected here from ChEMBL document CHEMBL5584259, “NMR-Guided Isolation of Anti-inflammatory Carabranolides from the Fruits of Carpesium abrotanoides L” (J Nat Prod, 2024).

Data set [1] deals with RAW264.7. The data set can be described thus: Cytotoxicity against mouse RAW264.7 cells assessed as reduction in cell viability up to 20 uM incubated for 24 hrs by MTT assay. The format is toxicity, cell-based. The note with it: raw264.7, 24 h. An outline of the steps:
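Viability read by MTT in parallel with the NO assay: RAW264.7 at 1 × 10^5/well, compound at 1.25–20 μM in triplicate, LPS 100 ng/mL for 24 h.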

Data set [2] relates to RAW264.7. The data set is described as follows: Antiinflammatory activity in mouse RAW264.7 cells assessed as inhibition of LPS-induced NO production incubated for 24 hrs by Griess reagent based assay. The format is functional, cell-based. The note with it: for IC50: RAW264.7, 24 h. An outline of the steps: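 RAW264.7 (ATCC) grown in DMEM + 10% FBS, 37 °C, 5% CO2. Cells at 1 × 10^5/well treated with compound or dexamethasone at 1.25, 2.5, 5, 10, 20 μM in triplicate, then stimulated with LPS 100 ng/mL for 24 h. Supernatant nitrite measured with Griess reagent, absorbance 550 nm; IC50 from concentration series.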
(Nitrite, measured by Griess reagent, commonly stands in for NO production.)

For data set [3], the system named is RAW264.7. The data set is described as follows: Antiinflammatory activity in mouse RAW264.7 cells assessed as inhibition of LPS-induced iNOS protein expression incubated for 24 hrs by Western blot analysis. Format: functional, cell-based. The settings on record: dose 5-20 µM. An outline of the steps: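 Cells seeded at 5 × 10^5/well, exposed to compound at 10, 20, 40 μM or dexamethasone 5 μM, then LPS 0.5 μg/mL for 24 h. RIPA lysates run on 8% SDS-PAGE, transferred to PVDF. Probed overnight at 4 °C for iNOS with GAPDH as loading control, then secondary antibody 1 h at room temperature.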
(In general: Immunoblotting shows a protein as a band on a membrane.)

Some results are limits rather than exact numbers.

Take `C=C1C(=O)O[C@@H]2C[C@]3(C)C(CC[C@@H](C)OC(=O)CCCCCCCC(=O)O)[C@@H]3C[C@H]12` (stereo not given in full): the Activity result with RAW264.7 [1] is reported as “Non-Toxic”. For the same compound, in the data set on RAW264.7 [2], the IC50 worked out at 9.35 µM.
In the case of `C=C1C(=O)O[C@@H]2C[C@]3(C)[C@@H](CC[C@@H](C)OC(=O)Cc4ccc(O)cc4C)[C@@H]3C[C@H]12`, the inhibition entry in the data set with RAW264.7 [3] and in the data set with RAW264.7 [2] was “Dose-Dependent Effect” throughout. The Activity entry in the data set with RAW264.7 [1] is on record as “Non-Toxic”. For the same compound, the IC50 in the data set on RAW264.7 [2] amounted to 5.82 µM.
Regarding `C=C1C(=O)O[C@@H]2C[C@]3(C)[C@@H](CC[C@@H](C)OC(=O)CCCCCCC/C=C/C/C=C/CCCCC)[C@@H]3C[C@H]12`, in the data set on RAW264.7 [1], the Activity entry is reported as “Non-Toxic”. For the same compound, the IC50 in the data set on RAW264.7 [2] was greater than 20 µM.
The corresponding values for `C=C1C(=O)O[C@@H]2C[C@]3(C)C(CC[C@@H](C)OC(=O)C[C@@H](O)CCCCCCCCCCCCCC)[C@@H]3C[C@H]12` (stereo not given in full) are “Non-Toxic” and greater than 20 µM.
As for `C=C1C(=O)O[C@@H]2C[C@]3(C)[C@@H](CC[C@@H](C)OC(=O)CC4CCC(=O)C=C4C)[C@@H]3C[C@H]12` (stereo not given in full), in the data set on RAW264.7 [3], the inhibition result was “Dose-Dependent Effect”. In addition, the Activity result with RAW264.7 [1] is listed as “Non-Toxic”. In the data set on RAW264.7 [2], the inhibition result is “Dose-Dependent Effect” and the IC50 is 9.15 µM.
On to `C=C1C(=O)O[C@@H]2C[C@]3(C)[C@@H](CC[C@@H](C)OC(=O)CCCC[C@@H](O)/C=C/[C@@H](O)[C@H](O)CCCCCCCC)[C@@H]3C[C@H]12`, for which the Activity result with RAW264.7 [1] was “Non-Toxic”. Moreover, the IC50 in the data set on RAW264.7 [2] was determined as 11.6 µM.
On to `C=C1C(=O)O[C@@H]2C[C@]3(C)[C@@H](CC[C@@H](C)OC(=O)CCCCCCC[C@@H]4OC(=O)C[C@H]4O)[C@@H]3C[C@H]12`, for which the inhibition entry in the data set on RAW264.7 [3] and in the data set on RAW264.7 [2] was “Dose-Dependent Effect” each time. The Activity entry in the data set with RAW264.7 [1] is on record as “Non-Toxic”. In addition, the IC50 in the data set with RAW264.7 [2] is 8.67 µM.
In the case of `C=C1C(=O)O[C@@H]2C[C@]3(C)[C@@H](CC[C@@H](C)OC(=O)CCCCCCCCC(O)CCCCCCO)[C@@H]3C[C@H]12` (stereo not given in full), the Activity result with RAW264.7 [1] was “Non-Toxic”. For the same compound, the IC50 in the data set on RAW264.7 [2] is 9.87 µM.
The corresponding values for `C=C1C(=O)O[C@@H]2C[C@]3(C)[C@@H](CC[C@@H](C)OC(=O)CCCCCCC[C@H]4OC(=O)C[C@H]4O)[C@@H]3C[C@H]12` are “Non-Toxic” and 15.1 µM.
Regarding `C=C1C(=O)O[C@@H]2C[C@]3(C)C(CC[C@@H](C)OC(=O)CCCCCCCCO)[C@@H]3C[C@H]12` (stereo not given in full), in the data set on RAW264.7 [1], the Activity entry was “Non-Toxic”. Besides, the IC50 with RAW264.7 [2] was determined as 9.75 µM.
As to `C[C@@H]1C[C@H]2[C@@H]3CCC4=CC(=O)C=C[C@]4(C)[C@@]3(F)[C@@H](O)C[C@]2(C)[C@@]1(O)C(=O)CO` [DEXAMETHASONE], the IC50 with RAW264.7 [2] came to 8.52 µM.
For `C=C1C(=O)O[C@@H]2C[C@]3(C)[C@@H](CC[C@@H](C)OC(=O)CCCCCCCCCCCCCCC)[C@@H]3C[C@H]12`, in the data set on RAW264.7 [1], the Activity result is “Non-Toxic”. Also, the IC50 with RAW264.7 [2] was greater than 20 µM.
As to `C=C1C(=O)O[C@@H]2C[C@]3(C)[C@@H](CC[C@@H](C)OC(C)=O)[C@@H]3C[C@H]12`, in the data set with RAW264.7 [3], the inhibition entry was “Dose-Dependent Effect”. In addition, in the data set on RAW264.7 [1], the Activity entry was “Non-Toxic”. In the data set with RAW264.7 [2], the inhibition entry is “Dose-Dependent Effect” and the IC50 is 5.64 µM.
For `C=C1C(=O)O[C@@H]2C[C@]3(C)[C@@H](CC[C@@H](C)OC(=O)CCCC[C@H](O)/C=C/[C@@H](O)[C@H](O)CCCCCCCC)[C@@H]3C[C@H]12`, in the data set on RAW264.7 [1], the Activity result is given as “Non-Toxic”. In addition, in the data set on RAW264.7 [2], the concentration for half-maximal inhibition (IC50) was determined as 11.8 µM.

Usually IC50 stands for the point on the concentration scale where inhibition reaches its midpoint.
